Columns and labels:
[1] = molecular target: T1, Prostaglandin E2 receptor EP1 subtype (Mus musculus, UniProt P35375); experiment: Displacement of [3H]PGE2 from mouse EP1 receptor expressed in CHO cells after 20 mins by scintillation counting; format: cell-based
T1 sequence (P35375 whole entry): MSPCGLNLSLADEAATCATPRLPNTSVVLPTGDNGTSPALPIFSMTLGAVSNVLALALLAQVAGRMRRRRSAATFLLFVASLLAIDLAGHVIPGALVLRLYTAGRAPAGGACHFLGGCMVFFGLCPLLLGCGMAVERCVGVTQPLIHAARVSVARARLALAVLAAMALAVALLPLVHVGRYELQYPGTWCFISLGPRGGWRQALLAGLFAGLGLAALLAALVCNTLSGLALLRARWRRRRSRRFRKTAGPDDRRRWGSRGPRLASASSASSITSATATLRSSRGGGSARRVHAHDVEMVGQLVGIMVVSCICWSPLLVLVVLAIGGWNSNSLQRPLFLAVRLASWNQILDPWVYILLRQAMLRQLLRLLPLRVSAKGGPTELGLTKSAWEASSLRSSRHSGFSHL

[2] = molecular target: Prostaglandin E2 receptor EP2 subtype (Mus musculus, UniProt Q62053); experiment: Displacement of [3H]PGE2 from mouse EP2 receptor expressed in CHO cells after 60 mins by scintillation counting; format: cell-based
[3] = molecular target: T2, Prostaglandin E2 receptor EP3 subtype (Mus musculus, UniProt P30557); experiment: Displacement of [3H]PGE2 from mouse EP3 receptor expressed in CHO cells after 60 mins by scintillation counting; format: cell-based
T2 sequence (P30557 whole entry): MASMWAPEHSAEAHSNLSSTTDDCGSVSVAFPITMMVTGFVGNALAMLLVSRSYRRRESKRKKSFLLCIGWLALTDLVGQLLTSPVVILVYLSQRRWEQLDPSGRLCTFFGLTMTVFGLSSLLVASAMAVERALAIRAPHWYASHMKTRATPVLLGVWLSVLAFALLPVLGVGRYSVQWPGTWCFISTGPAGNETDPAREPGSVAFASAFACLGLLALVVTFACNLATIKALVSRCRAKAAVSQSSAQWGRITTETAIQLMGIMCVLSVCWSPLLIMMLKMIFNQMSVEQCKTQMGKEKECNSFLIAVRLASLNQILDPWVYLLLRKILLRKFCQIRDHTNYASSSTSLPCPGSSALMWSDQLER

[4] = molecular target: Prostaglandin E2 receptor EP4 subtype (Mus musculus, UniProt P32240); experiment: Displacement of [3H]PGE2 from mouse EP4 receptor expressed in CHO cells after 60 mins by scintillation counting; format: cell-based
[5] = molecular target: Prostaglandin E2 receptor EP2 subtype (Rattus norvegicus, UniProt Q62928); experiment: Agonist activity at rat EP2 receptor expressed in CHO cells assessed as cAMP production after 10 mins by radioimmunoassay; format: functional, cell-based
Method in brief: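 CHO cells expressing rat EP2 receptor, seeded 1 × 10^5 cells/well and grown 2 days; washed, incubated 10 min at 37 °C in MEM with 2 µM diclofenac, then preincubated 10 min in assay medium with 1% BSA. Compound added, 10 min at 37 °C, stopped with ice-cold 10% trichloroacetic acid; cAMP measured by radioimmunoassay.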

[6] = molecular target: Prostaglandin E2 receptor EP4 subtype (Rattus norvegicus, UniProt P43114); experiment: Agonist activity at rat EP4 receptor expressed in CHO cells assessed as cAMP production after 10 mins by radioimmunoassay; format: functional, cell-based
Rattus norvegicus [7] = experiment: Induction of bone fracture healing in CrJ:CD(SD)IGS rat assessed as breaking strength of fractured fibulae at 3 ug/kg administered tropically as PLGA microsphere formulation measured after 17 days relative to control; format: functional
Method in brief: (§1)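 Male Sprague–Dawley rats, 8 weeks old. Under sodium pentobarbital (30–50 mg/kg) the left fibula midshaft was exposed and cut. Compound in PLGA microspheres injected topically at the fracture. At 17 days fibulae removed for three-point destructive bending; breaking strength expressed as % of the mean of nonfractured fibulae from intact rats, with vehicle-treated fractured controls.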

Rattus norvegicus [8] = experiment: Induction of bone fracture healing in CrJ:CD(SD)IGS rat assessed as breaking strength of fractured fibulae at 10 ug/kg administered tropically as PLGA microsphere formulation measured after 17 days relative to control; format: functional; method in brief: as §1
Rattus norvegicus [9] = experiment: Induction of bone fracture healing in CrJ:CD(SD)IGS rat assessed as breaking strength of fractured fibulae at 30 ug/kg administered tropically as PLGA microsphere formulation measured after 17 days relative to control; format: functional; method in brief: as §1
Rattus norvegicus [10] = experiment: Induction of bone fracture healing in CrJ:CD(SD)IGS rat assessed as breaking strength of fractured fibulae at 100 ug/kg administered tropically as PLGA microsphere formulation measured after 17 days relative to control; format: functional; method in brief: as §1
Rattus norvegicus [11] = experiment: Induction of bone fracture healing in CrJ:CD(SD)IGS rat assessed as breaking strength of fractured fibulae at 300 ug/kg administered tropically as PLGA microsphere formulation measured after 17 days relative to control; format: functional; method in brief: as §1
Rattus norvegicus [12] = experiment: Induction of bone fracture healing in CrJ:CD(SD)IGS rat assessed as breaking strength of fractured fibulae administered tropically as PLGA microsphere formulation measured after 17 days relative to control; format: functional, organism-based; method in brief: as §1
[13] = Drug release from PLGA microsphere assessed as compound remaining in microsphere at 100 ug/ml after 7 days; format: physicochemical; conditions: 168 h
[14] = Drug release from PLGA microsphere assessed as compound remaining in microsphere at 100 ug/ml after 14 days; format: physicochemical; conditions: 336 h
[15] = Drug release from PLGA microsphere assessed as compound remaining in microsphere at 100 ug/ml after 21 days; format: physicochemical; conditions: 504 h
[16] = Drug release from PLGA microsphere assessed as compound remaining in microsphere at 100 ug/ml after 28 days; format: physicochemical; conditions: 672 h
Rattus norvegicus [17] = experiment: Induction of bone fracture healing in CrJ:CD(SD)IGS rat assessed as breaking strength of fractured fibulae at 1 ug/kg administered tropically as PLGA microsphere formulation measured after 17 days relative to control; format: functional; method in brief: as §1

Prostaglandin E2 receptor EP4 subtype (Mus musculus, UniProt P32240), sequence (P32240 whole entry): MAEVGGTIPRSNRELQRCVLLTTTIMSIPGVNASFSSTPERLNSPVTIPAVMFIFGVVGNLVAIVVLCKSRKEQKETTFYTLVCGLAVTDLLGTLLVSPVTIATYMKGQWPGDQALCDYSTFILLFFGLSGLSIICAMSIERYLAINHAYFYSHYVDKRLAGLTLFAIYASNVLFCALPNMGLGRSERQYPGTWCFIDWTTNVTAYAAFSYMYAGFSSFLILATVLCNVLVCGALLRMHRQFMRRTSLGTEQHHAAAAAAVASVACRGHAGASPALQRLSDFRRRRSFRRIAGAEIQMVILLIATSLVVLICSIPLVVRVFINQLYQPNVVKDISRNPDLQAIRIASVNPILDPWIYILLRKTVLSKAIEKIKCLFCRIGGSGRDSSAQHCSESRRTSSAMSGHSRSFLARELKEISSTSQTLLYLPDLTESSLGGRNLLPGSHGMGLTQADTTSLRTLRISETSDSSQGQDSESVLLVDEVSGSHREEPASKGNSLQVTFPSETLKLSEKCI
Prostaglandin E2 receptor EP2 subtype (Rattus norvegicus, UniProt Q62928), sequence (Q62928 whole entry): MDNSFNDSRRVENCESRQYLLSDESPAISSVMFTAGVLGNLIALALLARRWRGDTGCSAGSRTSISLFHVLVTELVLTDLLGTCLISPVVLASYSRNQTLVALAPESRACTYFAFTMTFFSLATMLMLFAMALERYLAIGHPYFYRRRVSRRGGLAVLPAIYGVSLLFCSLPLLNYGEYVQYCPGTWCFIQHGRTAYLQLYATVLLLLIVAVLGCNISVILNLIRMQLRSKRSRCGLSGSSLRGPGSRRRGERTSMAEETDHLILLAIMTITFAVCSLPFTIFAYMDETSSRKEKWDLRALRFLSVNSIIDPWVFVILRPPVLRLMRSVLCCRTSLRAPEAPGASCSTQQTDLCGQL
Prostaglandin E2 receptor EP4 subtype (Rattus norvegicus, UniProt P43114), sequence (P43114 whole entry): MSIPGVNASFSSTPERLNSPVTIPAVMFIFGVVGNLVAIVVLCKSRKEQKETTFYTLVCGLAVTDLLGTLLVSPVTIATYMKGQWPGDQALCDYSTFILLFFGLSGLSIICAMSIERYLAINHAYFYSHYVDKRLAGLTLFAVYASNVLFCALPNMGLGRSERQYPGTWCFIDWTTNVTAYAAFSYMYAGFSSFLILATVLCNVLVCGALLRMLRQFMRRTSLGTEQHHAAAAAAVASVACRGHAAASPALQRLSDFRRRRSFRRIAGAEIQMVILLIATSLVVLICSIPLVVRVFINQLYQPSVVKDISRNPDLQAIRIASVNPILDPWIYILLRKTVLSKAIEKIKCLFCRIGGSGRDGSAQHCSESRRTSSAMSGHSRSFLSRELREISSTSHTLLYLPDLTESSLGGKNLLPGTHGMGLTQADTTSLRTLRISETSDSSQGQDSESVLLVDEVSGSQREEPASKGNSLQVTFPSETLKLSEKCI
Prostaglandin E2 receptor EP2 subtype (Mus musculus, UniProt Q62053), sequence (Q62053 whole entry): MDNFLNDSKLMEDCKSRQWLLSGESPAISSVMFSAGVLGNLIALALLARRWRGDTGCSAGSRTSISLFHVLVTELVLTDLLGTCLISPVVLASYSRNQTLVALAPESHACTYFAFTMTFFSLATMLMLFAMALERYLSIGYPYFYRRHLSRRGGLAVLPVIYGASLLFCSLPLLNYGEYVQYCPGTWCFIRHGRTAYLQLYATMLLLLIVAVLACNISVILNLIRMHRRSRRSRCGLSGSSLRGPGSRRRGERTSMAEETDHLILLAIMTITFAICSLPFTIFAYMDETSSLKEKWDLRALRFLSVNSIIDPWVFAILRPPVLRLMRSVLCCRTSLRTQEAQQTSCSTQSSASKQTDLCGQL

| Structure (SMILES) | Ki [1] [nM] | Ki [2] [nM] | Ki [3] [nM] | Ki [4] [nM] | EC50 [5] [nM] | EC50 [6] [nM] | Activity (Rattus norvegicus [7]) [%] | Activity (Rattus norvegicus [8]) [%] | Activity (Rattus norvegicus [9]) [%] | Activity (Rattus norvegicus [10]) [%] | Activity (Rattus norvegicus [11]) [%] | Activity (Rattus norvegicus [12]) | Activity [13] [%] | Activity [14] [%] | Activity [15] [%] | Activity [16] [%] | Activity (Rattus norvegicus [17]) [%] |
| --- | --- | --- | --- | --- | --- | --- | --- | --- | --- | --- | --- | --- | --- | --- | --- | --- | --- |
| Cc1ccc(-c2cccc(C[C@H](O)/C=C/[C@H]3CCC(=O)N3CCSc3nc(C(=O)O)cs3)c2)cc1C | 2500 | 1.5 | > 10000 | 0.35 | 1400 | 21 | – | – | – | – | – | – | – | – | – | – | – |
| O=C(O)CCCSCCN1C(=O)CC[C@@H]1/C=C/[C@@H](O)Cc1cccc(OCc2cccnc2)c1 | > 10000 | > 10000 | > 10000 | 4.7 | – | 19 | – | – | – | – | – | – | – | – | – | – | – |
| Cc1ccc(-c2cccc(C[C@H](O)/C=C/[C@H]3CCC(=O)N3CCSc3nc(C(=O)O)cs3)c2)cc1 | 6100 | 2 | > 10000 | 0.43 | 380 | 15 | – | – | – | – | – | – | – | – | – | – | – |
| Cc1cc(C)c2oc(-c3cccc(C[C@H](O)/C=C/[C@H]4CCC(=O)N4CCSc4nc(C(=O)O)cs4)c3)nc2c1 | 3200 | 24 | > 10000 | 0.15 | > 10000 | 7.7 | – | – | – | – | – | – | – | – | – | – | – |
| O=C(O)CCCSCCN1C(=O)CC[C@@H]1/C=C/[C@@H](O)Cc1cccc(OCc2ccncc2)c1 | > 10000 | > 10000 | > 10000 | 28 | – | 46 | – | – | – | – | – | – | – | – | – | – | – |
| O=C(O)CCCSCCN1C(=O)CC[C@@H]1/C=C/[C@@H](O)Cc1cccc(OCc2ccccn2)c1 | > 10000 | > 10000 | > 10000 | 0.89 | – | 0.61 | – | – | – | – | – | – | – | – | – | – | – |
| Cc1cccc(C[C@H](O)/C=C/[C@H]2CCC(=O)N2CCSCCCC(=O)O)c1 | – | – | – | – | – | 5.7 | – | – | – | – | – | – | – | – | – | – | – |
| O=C(O)c1csc(SCCN2C(=O)CC[C@@H]2/C=C/[C@@H](O)Cc2cccc(-c3nc4cc(Cl)ccc4s3)c2)n1 | 680 | 22 | > 10000 | 0.25 | > 10000 | 9.7 | – | – | – | – | – | – | – | – | – | – | – |
| O=C(O)CCCSCCN1C(=O)CC[C@@H]1/C=C/[C@@H](O)Cc1cccc(-c2nc3ccccc3s2)c1 | > 10000 | 720 | > 10000 | 0.36 | – | 3.2 | – | – | – | – | – | – | – | – | – | – | – |
| O=C(O)CCCSCCN1C(=O)CC[C@@H]1/C=C/[C@@H](O)Cc1cccc(-c2ccc3[nH]ccc3c2)c1 | > 10000 | 3500 | > 10000 | 0.28 | – | 85 | – | – | – | – | – | – | – | – | – | – | – |
| O=C(O)c1csc(SCCN2C(=O)CC[C@@H]2/C=C/[C@@H](O)Cc2cccc(-c3nc4ccccc4o3)c2)n1 | > 10000 | 28 | > 10000 | 0.12 | 1600 | 2.2 | – | – | – | – | – | – | – | – | – | – | – |
| O=C(O)c1csc(SCCN2C(=O)CC[C@@H]2/C=C/[C@@H](O)Cc2cccc(-c3nc4ccccc4s3)c2)n1 | 8000 | 15 | > 10000 | 0.19 | 2700 | 13 | – | – | – | – | – | – | – | – | – | – | – |
| Cc1ccc(-c2cccc(C[C@H](O)/C=C/[C@H]3CCC(=O)N3CCSc3nc(C(=O)O)cs3)c2)c(C)c1 | 2400 | 23 | > 10000 | 3.5 | > 10000 | 160 | – | – | – | – | – | – | – | – | – | – | – |
| COc1ccc(-c2cccc(C[C@H](O)/C=C/[C@H]3CCC(=O)N3CCSc3nc(C(=O)O)cs3)c2)cc1 | 5400 | 9.2 | > 10000 | 1.7 | 4600 | 15 | – | – | – | – | – | – | – | – | – | – | – |
| Cc1ccc2nc(-c3cccc(C[C@H](O)/C=C/[C@H]4CCC(=O)N4CCSc4nc(C(=O)O)cs4)c3)oc2c1 | 200 | 56 | > 10000 | 0.16 | 3200 | 1.6 | 84.4 | 87.1 | 71.6 | 124.6 | 167.4 | Dose-dependent effect | 100 | 95 | 86.6 | 87.6 | – |
| O=C(O)c1csc(SCCN2C(=O)CC[C@@H]2/C=C/[C@@H](O)Cc2cccc(-c3nc4cc(Cl)ccc4o3)c2)n1 | 650 | 67 | > 10000 | 0.2 | > 10000 | 4.9 | – | – | – | – | – | – | – | – | – | – | – |
| O=C(O)CCCSCCN1C(=O)CC[C@@H]1/C=C/[C@@H](O)Cc1cccc(-c2ccc3ccccc3c2)c1 | > 10000 | 2100 | > 10000 | 0.6 | – | 96 | – | – | – | – | – | – | – | – | – | – | – |
| O=C(O)CCCSCCN1C(=O)CC[C@@H]1/C=C/[C@@H](O)Cc1cccc(N2Cc3ccccc3C2)c1 | 7100 | > 10000 | > 10000 | 4.4 | – | 28 | – | – | – | – | – | – | – | – | – | – | – |
| O=C(O)CCCSCCN1C(=O)CC[C@@H]1/C=C/[C@@H](O)Cc1cccc(-c2ccccn2)c1 | > 10000 | 6100 | > 10000 | 4.8 | – | 86 | – | – | – | – | – | – | – | – | – | – | – |
| Cc1cccc2oc(-c3cccc(C[C@H](O)/C=C/[C@H]4CCC(=O)N4CCSc4nc(C(=O)O)cs4)c3)nc12 | 7700 | 22 | > 10000 | 0.21 | 8500 | 28 | – | – | – | – | – | – | – | – | – | – | – |
| O=C(O)CCCSCCN1C(=O)CC[C@@H]1/C=C/[C@@H](O)Cc1cccc(-c2ccccc2)c1 | > 10000 | > 10000 | > 10000 | 1.1 | – | 52 | – | – | – | – | – | – | – | – | – | – | – |
| O=C(O)CCCSCCN1C(=O)CC[C@@H]1/C=C/[C@@H](O)Cc1cccc(-c2nc3ccccc3o2)c1 | 5000 | 1700 | > 10000 | 0.2 | – | 13 | – | – | – | – | – | – | – | – | – | – | – |
| O=C(O)c1csc(SCCN2C(=O)CC[C@@H]2/C=C/[C@@H](O)Cc2cccc(-c3cc4ccccc4o3)c2)n1 | 2700 | 2.1 | 1700 | 0.12 | 1500 | 5.3 | 83.3 | 104.2 | 116.6 | – | – | Dose-dependent effect | 95.7 | 88.6 | 80.1 | 60.8 | 76.1 |

Reference: ChEMBL document CHEMBL2034814, “Synthesis and evaluation of γ-lactam analogs of PGE₂ as EP4 and EP2/EP4 agonists” (Bioorg Med Chem, 2012)
